Data: ChEMBL document CHEMBL1146074, “Design and synthesis of 1-indol-1-yl-propan-2-ones as inhibitors of human cytosolic phospholipase A2alpha” (J Med Chem, 2006)
pIC50: −log10 of the molar value. Active and inactive are the calls of the source. The rule behind the calls is not given here.

Assays:
[1] = molecular target: T1, Cytosolic phospholipase A2 (Homo sapiens, UniProt P47712); experiment: Inhibition of cPLA2alpha activity assessed by A23187-induced arachidonic acid release in human platelet; format: functional
T1 sequence (P47712 whole entry): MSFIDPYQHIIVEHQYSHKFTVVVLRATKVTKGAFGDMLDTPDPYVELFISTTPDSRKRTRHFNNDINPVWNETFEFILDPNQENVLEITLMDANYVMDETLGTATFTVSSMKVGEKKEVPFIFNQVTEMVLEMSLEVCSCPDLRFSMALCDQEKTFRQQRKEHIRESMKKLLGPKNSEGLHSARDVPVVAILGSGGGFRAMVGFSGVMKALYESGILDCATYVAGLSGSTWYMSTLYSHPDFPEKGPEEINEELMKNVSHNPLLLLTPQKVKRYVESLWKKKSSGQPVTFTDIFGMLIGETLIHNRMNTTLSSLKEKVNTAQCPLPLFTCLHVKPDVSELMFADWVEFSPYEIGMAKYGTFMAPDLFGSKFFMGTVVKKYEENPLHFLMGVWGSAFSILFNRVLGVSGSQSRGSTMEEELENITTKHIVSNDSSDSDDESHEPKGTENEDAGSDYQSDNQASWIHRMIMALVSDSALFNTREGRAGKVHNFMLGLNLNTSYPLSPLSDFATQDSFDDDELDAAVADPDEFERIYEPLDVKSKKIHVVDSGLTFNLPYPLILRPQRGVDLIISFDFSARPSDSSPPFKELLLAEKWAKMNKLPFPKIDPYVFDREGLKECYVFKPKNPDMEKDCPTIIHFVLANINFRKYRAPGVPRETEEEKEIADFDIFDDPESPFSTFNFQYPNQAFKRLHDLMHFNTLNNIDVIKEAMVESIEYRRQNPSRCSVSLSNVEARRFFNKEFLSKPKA
Summary of the method: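 Intact human platelets stimulated with calcium ionophore A23187 (1 µM final) for 1 min, with ETYA added to block cyclooxygenase-1 and 12-lipoxygenase. Released arachidonic acid was measured by RP18 HPLC (acetonitrile/10 mM ammonium phosphate pH 7.4, 50:50) with UV at 200 nm, using an internal standard. IC50 values are means of at least two independent determinations.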

[2] = molecular target: T1, Cytosolic phospholipase A2; experiment: Inhibition of human isolated cPLA2-alpha by vesicle assay
Summary of the method: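 Test compounds were at most 10 µM. Arachidonic acid formed was cleaned up by solid-phase extraction and quantified by reversed-phase HPLC with UV at 200 nm. IC50 values are means of at least two independent determinations.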

[3] = molecular target: T1, Cytosolic phospholipase A2; experiment: Inhibition of cPLA2-alpha activity assessed by TPA-induced arachidonic acid release in human platelet; format: functional
Summary of the method: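 Intact human platelets stimulated with TPA (2 µM final) for 60 min, with the cyclooxygenase/12-lipoxygenase inhibitor ETYA added. Released arachidonic acid was quantified by RP18 HPLC with UV at 200 nm, using an internal standard. Parallel incubations without TPA were used to calculate specific hydrolysis. IC50 values are means of at least two independent determinations.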

[4] = molecular target: T2, Cytosolic phospholipase A2 (Homo sapiens) (UniProt P47712); experiment: Inhibition of human isolated cPLA2-alpha by vesicle assay at 10 uM
T2 sequence (whole entry): T1 sequence (P47712 whole entry)

[5] = molecular target: T2, Cytosolic phospholipase A2 (Homo sapiens); experiment: Inhibition of cPLA2-alpha activity assessed by A23187-induced arachidonic acid release in human platelet at 10 uM; format: functional
Summary of the method: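 Intact human platelets, with the dual cyclooxygenase/12-lipoxygenase inhibitor ETYA added, stimulated with calcium ionophore A23187 (1 µM final) for 1 min. Arachidonic acid released was measured by reversed-phase HPLC with UV at 200 nm, using 3-(4-decyloxyphenyl)propanoic acid as internal standard. Percent inhibition was read at 10 µM test compound. Cell lysis was checked by turbidimetry.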

inhibition [4] | inhibition [5] | SMILES | pIC50 [1] | pIC50 [2] | pIC50 [3]
 |  | CCCCCCCCc1ccc(OCC(=O)Cn2cc(C(C)=O)c3cc(C(=O)O)ccc32)cc1 | 6.00 | 7.80 | 8.19
 |  | CCCCCCCCc1ccc(OCC(=O)Cn2cc(Cl)c3cc(C(=O)O)ccc32)cc1 | 5.82 | 6.96 | 6.92
 |  | CCCCCCCCc1ccc(OCC(=O)Cn2cc(C#N)c3cc(C(=O)O)ccc32)cc1 | 6.43 | 7.82 | 7.96
inactive |  | CCCCCCCCc1ccc(OCC(=O)Cn2c(C(=O)O)cc3ccccc32)cc1 | 5.10 |  | 
 |  | CCCCCCCCc1ccc(OCC(=O)Cn2ccc3cc(C=O)ccc32)cc1 | 5.31 | 5.37 | 
40% | 40% | CCCCCCCCc1ccc(OCC(=O)Cn2cc(C(=O)O)c3ccccc32)cc1 |  |  | 
 |  | CCCCCCCCc1ccc(OCC(=O)Cn2cc(C=O)c3cc(C(=O)O)ccc32)cc1 | 6.42 | 7.80 | 8.01
inactive | inactive | CCCCCCCCc1ccc(OCC(=O)Cn2ccc3cc(Cl)ccc32)cc1 |  |  | 
inactive | 43% | CCCCCCCCc1ccc(OCC(=O)Cn2ccc3ccccc32)cc1 |  |  | 
 |  | CCCCCCCCc1ccc(OCC(=O)Cn2cc(C(=O)O)c3cc(C(=O)O)ccc32)cc1 | 5.19 | 6.05 | 6.25
inactive | 37% | CCCCCCCCc1ccc(OCC(=O)Cn2ccc3cc(OC)ccc32)cc1 |  |  | 
 |  | CCCCCCCCCCOc1ccc(OCC(=O)Cn2ccc3cc(C(=O)O)ccc32)cc1 | 6.68 | 7.70 | 8.11
 |  | CCCCCCCCc1ccc(OCC(=O)Cn2ccc3ccc(C(=O)O)cc32)cc1 | 5.33 | 5.96 | 
inactive | inactive | CCCCCCCCc1ccc(OCC(=O)Cn2ccc3cc(C)ccc32)cc1 |  |  | 
 |  | CCCCCCCCCCOc1ccc(OCC(=O)COc2ccc(C(=O)O)cc2)cc1 | 6.60 |  | 
36% | 40% | CCCCCCCCc1ccc(OCC(=O)Cn2ccc3cc(C(=O)OC)ccc32)cc1 |  |  | 
 |  | CCCCCCCCc1ccc(OCC(=O)Cn2ccc3cc(C(N)=O)ccc32)cc1 | 6.11 | 6.92 | 
 |  | CCCCCCCCc1ccc(OCC(=O)Cn2ccc3cc(C(=O)O)ccc32)cc1 | 6.39 |  | 7.74
 |  | CCCCCCCCCCOc1ccc(OCC(=O)Cn2cc(C(=O)OC)c3cc(C(=O)O)ccc32)cc1 | 6.24 | 8.37 | 9.05
 |  | CCCCCCCCc1ccc(OCC(=O)Cn2cc(C(=O)OC)c3cc(C(=O)O)ccc32)cc1 | 5.85 | 8.31 | 8.96
 |  | CCCCCCCCc1ccc(OCC(=O)Cn2cc(C(C)(C)C)c3cc(C(=O)O)ccc32)cc1 | 5.48 | 6.47 | 6.64

SMILES | inhibition [4] | inhibition [5] | pIC50 [1] | pIC50 [2] | pIC50 [3]
CCCCCCCCc1ccc(OCC(=O)Cn2ccc3c(C(=O)O)cccc32)cc1 | 40% | 40% |  |  | 
CCCCCCCCc1ccc(OCC(=O)Cn2ccc3cc(C#N)ccc32)cc1 | 25% | 46% |  |  | 
